The list is not random: actives were taken first. Their share in the collection is about 0.7%.
STK33 inh: inhibitors of purified STK33 kinase, primary screen, biochemical, ADP-Glo luminescence, homogeneous, cell-free | MBP phosphorylation | Serine/threonine-protein kinase 33 (Homo sapiens), Q9BYT3 | AID 2661, 2010 | 0.073% of 320,000 active | inhibition, % at 10 µM;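 active = inhibition at or above 25%, using the most active replicate where run in duplicate; inactive = inhibition below 25%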
GSK3beta inhib: human GSK3beta kinase inhibitors, primary screen, biochemical, cell-free homogeneous, HTS | Glycogen synthase kinase-3 beta (Homo sapiens), P49841 | GST-GSK3beta kinase, ADP-Glo luminescence, 60 min; active compounds read low | activity score (negative = inhibition), % at 10 µM | 0.038% of 300,000 active | AID 2097, 2009;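 active = more than half of replicate wells score below -50%, meaning over 50% inhibition versus plate controls; inconclusive = some replicates but at most half score below -50%; inactive = no replicate scores below -50%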;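 note: 0% = median DMSO wells and -100% = median GW8510 positive control wells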
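test system = GST-tagged human GSK3beta kinase, cell-free | reagent = 25 µM ATP with peptide substrate | dosing = one dose of 10 µM per compound | schedule = 60 min reaction, RT | detection = luminescent ADP-Glo measurement of ADP formed | control set = DMSO neutral wells and GW8510 at 20 µM as positive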
Hep lipid drop: inhibitors of hepatocyte lipid droplet formation, primary screen, imaging, high-throughput imaging, BODIPY stain. AID 1656, 2009. inhibition, % at 6.5 µM. 0.4% of 240,000 active. AML12 mouse hepatocytes, oleate lipid droplets;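 active = lipid droplet intensity inhibited by at least 50%, with more than 500 cells counted; inconclusive = wells with under 300 cells, treated as cytotoxic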
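Material: mouse AML12 hepatocyte cell line, fixed after treatment; Timing: compound with oleate, overnight; Technique: high-content imaging of BODIPY-stained droplets and DAPI nuclei; Probe or stimulus: oleate, 100 µM final; Dosing: compound at 6.5 µM only.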
Rce1 inhib: yeast Rce1p protease inhibitors, primary screen, biochemical, fluorescence, cell-free homogeneous. CAAX prenyl protease 2 (Saccharomyces cerevisiae (strain ATCC 204508 / S288c)), Q03530. yeast membranes, quenched prenylated peptide cleavage fluorescence. calls only. 0.27% of 290,000 active. AID 2563, 2010;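 active = fall in fluorescence gain of 50% or more versus controls, with final raw signal at or below 3038400; inconclusive = same 50% fall but final raw signal above 3038400; inactive = fall in fluorescence gain under 50%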;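 note: plate controls were neutral control wells for no effect and wells lacking membranes for full effect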
Target sequence (Q03530 whole entry, looked up): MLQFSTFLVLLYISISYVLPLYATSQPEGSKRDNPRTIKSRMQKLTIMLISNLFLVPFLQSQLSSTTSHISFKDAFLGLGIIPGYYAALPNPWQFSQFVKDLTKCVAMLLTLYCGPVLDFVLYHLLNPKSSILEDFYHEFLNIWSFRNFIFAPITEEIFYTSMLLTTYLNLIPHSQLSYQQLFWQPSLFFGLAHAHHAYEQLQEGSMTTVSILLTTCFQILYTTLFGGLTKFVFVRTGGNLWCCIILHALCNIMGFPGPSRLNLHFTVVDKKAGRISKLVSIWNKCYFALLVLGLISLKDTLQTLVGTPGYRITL
GSK3A inh: blockers of GSK3A enzyme activity – biochemical, luminescence, cell-free homogeneous, HTS, primary screen. inhibition, % at 10 µM. GSK-3 alpha kinase, ADP-Glo luminescence, 60 min. Glycogen synthase kinase-3 alpha (Homo sapiens), P49840. 0.1% of 320,000 active;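 active = more than half of replicates show inhibition above 20%; inconclusive = some but at most half of replicates above 20% inhibition; inactive = no replicate shows inhibition above 20%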;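 note: GST-tagged GSK-3 alpha with peptide substrate and 25 µM ATP; 0% = DMSO neutral wells and 100% = GW8510 positive control wells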
HSV replic up: enhancers of HSV replication in host cells, fold increase, host cell viability | 0.005% of 220,000 active | HSV replication augmentation in cells | maximum fold increase | AID 1956, 2009; in the data active = maximum fold increase above about 1.5; inconclusive = no clear call, values can overlap the other calls; tested in PC3 cells
Numbers without * were called inactive; i = inactive; u = inconclusive; x = not tested or not shown; + = active, no number.

SMILES | STK33 inh | GSK3beta inhib | Hep lipid drop | Rce1 inhib | GSK3A inh | HSV replic up
CN(C)CCCN(C(=O)CCc1ccccc1)c1nc2ccc(F)cc2s1 | 0 | -1 | -2 | i | 3 | i
NS(=O)(=O)c1ccc(Nc2nc(-c3ccc(O)cc3O)cs2)cc1 | 17 | -28 | 0 | x | 61* | i
COc1ccc(-c2nc(NC(=O)c3ccc(OCC(=O)N4CCOCC4)c(OC)c3)sc2C)cc1 | 2 | 0 | 96* | i | -3 | i
Cc1ccccc1C(=O)NC1CCN(CC(=O)NC2CCCCC2)CC1 | -3 | -3 | 0 | i | -1 | x
Cc1ccc2c(C)c(C(=O)N(Cc3ccc(F)cc3)C3CCS(=O)(=O)C3)oc2c1 (stereo unspecified) | -2 | 3 | -35 | + | -15 | x
CC(=O)NC1C(=O)N=C(SCC(=O)Nc2ccc(C(F)(F)F)cc2Cl)NC1=O (stereo unspecified) | -1 | 2 | 32 | i | -6 | i
O=C(O)Cc1sc(Nc2cccc3ccccc23)nc1-c1ccc(Cl)cc1 | 0 | 0 | -2 | i | 1 | x
CC(OC(=O)C1CC1)C(=O)Nc1cc(C(F)(F)F)ccc1Cl (stereo unspecified) | -2 | 0 | -2 | i | 1 | i
COc1cc(/C=N/n2c(-c3ccccc3)n[nH]c2=S)ccc1O | 46* | 1 | -2 | i | 5 | i
COc1ccc(-n2ccnc2SCC(=O)NC2CCCC2)cc1 | -1 | x | x | x | 0 | x
CCOc1cccc(-c2c(C(=O)N/N=C/c3cccs3)nnn2-c2nonc2N)c1 | -1 | 6 | -4 | + | -12 | x
Cc1cc(C(=O)OCC(=O)N(CC(C)C)c2c(N)n(Cc3ccccc3)c(=O)[nH]c2=O)c(C)o1 | -1 | 1 | x | i | -1 | x
COc1ccc(Nc2nc(NCCCN3CCOCC3)nc(N)c2[N+](=O)[O-])cc1 | 2 | -56* | 10 | i | 85* | i
Cc1ccc(S(=O)(=O)Oc2ccc(C3C4=C(CCCC4=O)OC4=C3C(=O)CCC4)cc2)cc1 | 1 | 0 | x | i | 3 | i
CC1CCN(C(=O)COc2ccc(S(=O)(=O)N3CCOCC3)cc2)CC1 | 0 | 1 | x | i | -2 | x
CN(C(=O)CSc1nnc(-c2ccncc2)n1Cc1ccccc1)C1CCS(=O)(=O)C1 (stereo unspecified) | -2 | -23 | 2 | i | 0 | i
N#Cc1c(-c2ccncc2)c2c([nH]c1=O)-c1ccccc1OC2 | -1 | -3 | 3 | i | 8 | i
CC(CC(=O)Nc1ncc([N+](=O)[O-])s1)c1ccccc1 (stereo unspecified) | -2 | -20 | -33 | i | 52* | i
O=C(CN1C(=O)CCC1=O)Nc1cccc2c1C(=O)NC2=O | -1 | -80* | -11 | i | 98* | i
CC(Nc1ccc(Cl)cc1)C(=O)NN (stereo unspecified) | -1 | 2 | 10 | i | 0 | i
COc1ccc2nc(NC(=O)CSc3n[nH]c(N)n3)sc2c1 | 15 | -38 | x | i | 58* | x
Cn1c(SCc2nnc(-c3ccc(F)cc3)o2)nnc1C1COc2ccccc2O1 (stereo unspecified) | -1 | -44 | x | i | 60* | i
Cc1cccc(NC(=O)CN2C(=O)N/C(=C\c3cccn3-c3cccc(C(=O)O)c3)C2=O)c1 | -1 | 1 | 3 | i | 1 | i
Cc1cc2cc(CCNC(=O)c3cccs3)c(=O)[nH]c2cc1C | 0 | -5 | 14 | i | -1 | x
CCOC(=O)c1c(C2COc3ccccc3O2)csc1NC(=O)c1ccccc1 (stereo unspecified) | 0 | -1 | 6 | + | -5 | i
SMILES | STK33 inh | GSK3beta inhib | Hep lipid drop | Rce1 inhib | GSK3A inh | HSV replic up
COCCN1C(=O)/C(=C/c2ccc(Oc3ccc([N+](=O)[O-])cn3)c(OC)c2)SC1=Nc1ccccc1 | 0 | 0 | -20 | + | -1 | i
COc1ccc(CCNC(=O)/C=C\c2ccccc2)cc1OC | -2 | -1 | 24 | i | -3 | i
O=C(NCc1ccco1)c1ccc(Cn2c(=O)c3ccccc3n(Cc3cccc(F)c3)c2=O)cc1 | 2 | 1 | 11 | i | -1 | i
Cc1cc(NS(=O)(=O)c2ccccc2)c([N+](=O)[O-])cc1C | -1 | 4 | 2 | + | -1 | i
CCNc1nc(C)c(CN(C(C)=O)c2ccccc2)nc1C#N | -1 | 1 | -37 | + | -1 | i
Cc1cc(NC(=O)CN2C(=O)NC(c3ccccc3)(c3ccc(C)c(C)c3)C2=O)no1 (stereo unspecified) | -2 | x | x | x | 9 | x
Cc1ccc(C)c(NC(=S)c2ccccn2)c1 | -2 | 3 | x | i | -2 | i
COCc1cc(C)n(CC(=O)NC(C)c2ccccc2)c(=O)c1C#N (stereo unspecified) | 0 | -1 | x | i | -1 | i
Cc1cc(C)n(CCC(=O)N=Nc2c(O)[nH]c3ccc(Br)cc23)n1 | 0 | -16 | 17 | i | 73* | i
CCN(CC)Cc1cc2[nH]c3c4ccc(Cl)cc4ncc3c2cc1OC | x | -52* | -1 | i | x | i
COc1ccc(C(C)=O)cc1COC(=O)CSCC(=O)Nc1ccc(C)cc1 | 0 | 2 | x | i | -2 | x
COc1cc(N)c(Cl)cc1C(=O)OCC(=O)N1CCCCCC1 | 0 | x | x | x | -4 | x
COC(=O)c1ccc(/C=N/n2c(C)nc3ccccc3c2=O)cc1 | -2 | -1 | 16 | i | 0 | x
CCCCn1c(N)c(N(CCC(C)C)C(=O)c2ccc(C)c(S(=O)(=O)N3CCOCC3)c2)c(=O)[nH]c1=O | 1 | 0 | x | i | -4 | x
O=[N+]([O-])c1cc(/C=N/O)ccc1Oc1cccc(Cl)c1 | 3 | -5 | -8 | i | 47 | i
CS(=O)(=O)c1ccc(C(=O)OCC(=O)N(CCc2ccccc2)Cc2ccccc2)cc1 | -1 | 1 | x | + | -2 | x
COc1ccc(-c2oc3ccc(N4CCOCC4)cc3c2/C=C/c2ccc(OC)c(OC)c2)cc1 | -1 | -1 | 18 | + | 1 | x
CC(=O)c1c(C)[nH]c(C(=O)N(CCc2ccccc2)Cc2ccccc2)c1C | x | 4 | -10 | i | x | i
CC1=C(C(=O)OCc2ccccc2)C(c2ccc(-c3ccccc3)cc2)NC(=O)N1CCCCCC(=O)O (stereo unspecified) | -1 | x | 6 | x | 0 | i
O=C(O)c1ccc(Nc2nc3ccc(Cl)cc3[nH]2)cc1 | 11 | 0 | 2 | + | 7 | x
O=C(NCCC1=CCCCC1)C(=O)NCC(c1ccco1)N1CCN(c2ccccc2F)CC1 (stereo unspecified) | -2 | 1 | -2 | i | 1 | i
